Here are results for 1 molecule from ChEMBL document CHEMBL4382263, “Spirostaphylotrichin X from a Marine-Derived Fungus as an Anti-influenza Agent Targeting RNA Polymerase PB2” (J Nat Prod, 2018).

Test [1] has as its system Influenza A virus (A/Puerto Rico/8/1934(H1N1)). The test can be described thus: Inhibition of RNA polymerase in Influenza A virus (A/PR/8/34(H1N1)) infected in human 293T cells harboring pPol1-Fluc at 10 uM after 24 hrs by luciferase reporter gene assay. The format is cell-based. An outline of the steps: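 293T cells transfected with 50 ng pPolI-Fluc reporter. After 5 h, infected with PR8 at different titres for 1 h. Then given DMEM/10% FBS with 10 μM compound or 0.1% DMSO; luciferase measured in lysates after 24 h.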
Background: A reporter such as luciferase makes a cellular process visible.

A further test relates to Influenza A virus. The test can be described thus: Antiviral activity against Influenza A virus (A/PR/8/34(H1N1)) harboring neuraminidase H274Y mutant infected in MDCK cells assessed as reduction in virus-induced cytopathic effect by MTT assay. The class given is functional, organism-based, A/Puerto Rico/8/1934(H1N1). An outline of the steps: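 MTT-based cytopathic-effect reduction assay in MDCK cells. Run in triplicate; IC50 reported as mean ± SD.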
A general note: Protection from cytopathic effect is a common read-out in antiviral testing.

The source made the active and inactive calls. The rule behind the calls is not given here.

For the molecule `CC/C=C1/C=CC(=O)[C@@H](O)[C@]12C(=O)N(OC)[C@@](C)(OC)[C@@H]2O`, the inhibition entry in test [1] was “Active”. In the test with Influenza A virus, the IC50 (usually the concentration that gives 50% inhibition) amounted to 1200 nM.
